In ChEMBL document CHEMBL4706687, “Synthesis and Pharmacological Evaluation of Novel Non-nucleotide Purine Derivatives as P2X7 Antagonists for the Treatment of Neuroinflammation” (J Med Chem, 2021):
The source made the active and inactive calls. The calls are words filed in the database; no cut-off is given here.

How the values were obtained:
P2X purinoceptor 7 [1] = biological target: T1, P2X purinoceptor 7 (Homo sapiens, UniProt Q99572); experiment: Antagonist activity at human P2X7 receptor expressed in HEK293 cells assessed as reduction in benzoyl-ATP-induced YO-PRO-1 dye uptake pre-incubated for 20 mins before YO-PRO-1 addition and measured after 25 mins by fluorescence plate reader analysis relative to control; assay type: cell-based
T1 sequence (Q99572 whole entry): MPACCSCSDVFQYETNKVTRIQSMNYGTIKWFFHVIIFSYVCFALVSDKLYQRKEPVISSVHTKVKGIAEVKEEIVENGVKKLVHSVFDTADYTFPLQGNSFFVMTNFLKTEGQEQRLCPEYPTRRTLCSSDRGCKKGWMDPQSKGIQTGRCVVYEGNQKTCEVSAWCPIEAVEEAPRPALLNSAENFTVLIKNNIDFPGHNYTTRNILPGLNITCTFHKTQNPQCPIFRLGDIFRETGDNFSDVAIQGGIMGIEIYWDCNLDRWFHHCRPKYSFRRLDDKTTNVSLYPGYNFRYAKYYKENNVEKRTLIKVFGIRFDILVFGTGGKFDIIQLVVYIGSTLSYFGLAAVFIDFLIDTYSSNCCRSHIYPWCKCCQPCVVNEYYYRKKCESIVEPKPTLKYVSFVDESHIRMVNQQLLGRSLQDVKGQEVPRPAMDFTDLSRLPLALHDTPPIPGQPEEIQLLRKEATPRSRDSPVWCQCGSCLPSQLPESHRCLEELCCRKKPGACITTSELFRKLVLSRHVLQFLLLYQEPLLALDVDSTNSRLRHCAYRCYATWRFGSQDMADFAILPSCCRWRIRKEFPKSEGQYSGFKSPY
Outline: (§1)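 Stably transfected hP2X7-HEK293 cells, 48 h after seeding, in Mg²⁺-free Krebs-HEPES (0.2 mM CaCl₂, pH 7.4). Compound preincubation 20 min, then YO-PRO-1 2 μM, then BzATP 30 μM. Fluorescence at 485/520 nm read for 25 min. Each well normalized to Fmax (0.5% Triton X-100) and Fmin (2 M MnCl₂): F = (Fx − F0)/(Fmax − Fmin). Triplicates from three cultures. IC50 is the concentration halving BzATP-induced uptake.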

[2] = biological target: T2, P2X purinoceptor 4 (Rattus norvegicus) (UniProt P51577); experiment: Antagonist activity at rat P2X4 receptor expressed in Xenopus laevis oocytes assessed as reduction in ATP-induced channel currents at 100 uM by TEVC electrophysiology assay relative to control; assay type: cell-based; conditions: Oocyte
T2 sequence (whole entry): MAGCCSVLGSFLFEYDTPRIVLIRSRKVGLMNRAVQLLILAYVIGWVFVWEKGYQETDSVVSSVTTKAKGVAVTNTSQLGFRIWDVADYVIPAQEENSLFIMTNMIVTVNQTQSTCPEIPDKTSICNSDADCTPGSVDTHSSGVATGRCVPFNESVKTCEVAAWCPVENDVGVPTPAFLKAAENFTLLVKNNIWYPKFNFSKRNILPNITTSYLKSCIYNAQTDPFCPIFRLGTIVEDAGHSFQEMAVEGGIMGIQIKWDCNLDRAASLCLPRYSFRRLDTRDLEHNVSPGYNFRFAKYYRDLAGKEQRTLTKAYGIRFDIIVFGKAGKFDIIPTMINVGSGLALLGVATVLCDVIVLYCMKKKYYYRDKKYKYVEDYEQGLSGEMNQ
Outline: (§2)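 Two-electrode voltage clamp at −70 mV in low divalent-cation solution, oocytes incubated 1–2 days at 16–18 °C after 50 nL cRNA injection: rP2X1 and rP2X4 at 0.5 mg/mL, rP2X2 0.1 mg/mL, rP2X7 25 μg/mL. ATP 10 μM for rP2X1 and rP2X2, 30 μM for rP2X4 and rP2X7. Compound applied 3 min without perfusion. Currents normalized to control; three oocytes from two frogs.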

[3] = biological target: T3, P2X purinoceptor 7 (Homo sapiens) (UniProt Q99572); experiment: Antagonist activity at human P2X7 receptor expressed in HEK293 cells assessed as reduction in benzoyl-ATP-induced YO-PRO-1 dye uptake at 10 uM pre-incubated for 20 mins before YO-PRO-1 addition and measured after 25 mins by fluorescence plate reader analysis relative to control; assay type: cell-based; conditions: filed as antagonist, time 45.0 min; outline: as §1
T3 sequence (whole entry): T1 sequence (Q99572 whole entry)

[4] = biological target: T4, P2X purinoceptor 1 (Rattus norvegicus) (UniProt P47824); experiment: Antagonist activity at rat P2X1 receptor expressed in Xenopus laevis oocytes assessed as reduction in ATP-induced channel currents at 100 uM by TEVC electrophysiology assay relative to control; assay type: cell-based; conditions: Oocyte; outline: as §2
T4 sequence (whole entry): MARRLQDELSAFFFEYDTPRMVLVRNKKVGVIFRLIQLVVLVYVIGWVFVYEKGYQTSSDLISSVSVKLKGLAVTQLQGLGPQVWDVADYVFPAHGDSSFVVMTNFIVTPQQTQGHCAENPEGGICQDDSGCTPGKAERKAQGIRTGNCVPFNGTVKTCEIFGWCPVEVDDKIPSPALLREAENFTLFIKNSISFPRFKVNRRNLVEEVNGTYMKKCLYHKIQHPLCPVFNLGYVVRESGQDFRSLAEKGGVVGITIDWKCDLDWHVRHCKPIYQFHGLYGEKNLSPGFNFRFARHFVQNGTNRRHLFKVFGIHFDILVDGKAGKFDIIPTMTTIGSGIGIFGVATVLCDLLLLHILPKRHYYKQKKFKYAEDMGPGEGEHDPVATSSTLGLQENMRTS

[5] = biological target: T3, P2X purinoceptor 7 (Homo sapiens); experiment: Antagonist activity at human P2X7 receptor expressed in Xenopus laevis oocytes assessed as reduction in ATP-induced channel currents at 100 uM by TEVC electrophysiology assay relative to control; assay type: cell-based; conditions: Oocyte, filed as antagonist
Outline: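 Oocytes injected with 50 nL His-tagged hP2X7 cRNA (0.5 mg/mL), kept 1–2 days at 16–18 °C. Recorded in low divalent-cation solution (90 mM NaCl, 0.5 mM CaCl₂, 5 mM HEPES) at −70 mV. ATP 300 μM for 2 s after 3 min static compound incubation. Current normalized to control amplitude. Triplicates from three oocytes, two frogs.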

Peritoneal macrophage = experiment: Inhibition of Il-1beta production in LPS-stimulated C57BL/6 mouse peritoneal macrophages pre-incubated for 15 mins followed by ATP addition for 30 mins by ELISA method; assay type: functional, tissue-based; conditions: time 45.0 min
Outline: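 Thioglycolate-elicited peritoneal macrophages from 6–8-week male C57BL/6 mice, 3 × 10⁵ cells/well. Primed 4 h with LPS 1 μg/mL (E. coli 026:B6), then serum-free DMEM with compound for 15 min, then ATP for 30 min. Supernatant IL-1β measured by ELISA, expressed as percent of ATP-only control. Triplicates from three mice.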

P2X purinoceptor 7 [6] = biological target: T1, P2X purinoceptor 7; experiment: (§3) Antagonist activity at human P2X7 receptor expressed in HEK293 cells assessed as reduction in benzoyl-ATP-induced intracellular Ca2+ level by Fura-2 dye based fluorescence assay; assay type: cell-based
Outline: (§4)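 hP2X7-HEK293 cells 24–48 h after seeding, loaded with Fura-2-AM 8 μM for 1 h, then washed in Mg²⁺-free Tyrode (2 mM CaCl₂, pH 7.4) for 15–30 min with compound present. Excitation 340/380 nm, emission 520 nm. Basal recording, then BzATP injected (100 μM final). [Ca²⁺]c from Grynkiewicz equation. Blockade as percent of BzATP peak in Tyrode-only wells; triplicates.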

[7] = biological target: T3, P2X purinoceptor 7 (Homo sapiens); experiment: as §3; assay type: cell-based; conditions: filed as antagonist; outline: as §4

IC50 (P2X purinoceptor 7 [1]): 9 µM
inhibition [2]: inactive
inhibition [3]: 63%
inhibition [4]: inactive
inhibition [5]: 47%
IC50 (P2X purinoceptor 7 [6]): 13.7 µM
inhibition [7]: Dose-dependent effect
Structure (SMILES): O=C(Cn1cnc2c(Cl)ncnc21)c1ccc(Cl)cc1Cl
inhibition (Peritoneal macrophage): Dose-dependent effect
